Test results reported in ChEMBL document CHEMBL1955724, “Synthesis, antimicrobial and anticancer activities of a novel series of diphenyl 1-(pyridin-3-yl)ethylphosphonates” (Bioorg Med Chem, 2012).
≈ marks a conversion by molar mass, not a printed value.

How the values were obtained:
MCF7 = assay: Cytotoxicity against human MCF7 cells after 72 hrs by sulforhodamine B assay; type: functional, cell-based; settings: MCF7, 72 h
[1] = Toxicity in Artemia salina assessed as mortality after 72 hrs; type: organism-based; settings: in vivo, read-out: LD50
Summary of the method: (§1)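 Artemia salina larvae, 20 per 5 mL saline vial, were exposed to compound at […]. Three replicates were run per concentration. Living larvae were counted after 72 h, with data as mean ± SD.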

[2] = Toxicity in Artemia salina assessed as mortality at 1000 ug/mL after 72 hrs; type: organism-based; settings: in vivo, read-out: Activity; summary of the method: as §1
Artemia salina = assay: (§2) Toxicity in Artemia salina assessed as mortality at 100 ug/mL after 72 hrs; type: organism-based; settings: in vivo, 72 h; summary of the method: as §1
[3] = Ratio of IC50 for human HepG2 cells to LD50 for Artemia salina
[4] = Ratio of IC50 for human MCF7 cells to LD50 for Artemia salina
Escherichia coli [5] = assay: Antibacterial activity against Escherichia coli NCIM2065 at 10 mg after 24 to 48 hrs by agar well diffusion method; type: functional; settings: read-out: DIZ
Summary of the method: (§3)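 Cut-plug well assay: each well filled with 10 mg of powdered compound. Bacteria were on nutrient agar (peptone, beef extract, NaCl) at pH 7, and yeasts on Sabouraud agar (glucose, peptone) at pH 6.0. Plates were incubated at 30 °C for 24–48 h, and inhibition zone diameters were measured in triplicate.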

Staphylococcus aureus [6] = assay: Antibacterial activity against Staphylococcus aureus ATCC 25292 at 10 mg after 24 to 48 hrs by agar well diffusion method; type: functional; settings: read-out: DIZ; summary of the method: as §3
Bacillus subtilis [7] = assay: Antibacterial activity against Bacillus subtilis PC1219 at 10 mg after 24 to 48 hrs by agar well diffusion method; type: functional; settings: read-out: DIZ; summary of the method: as §3
Candida albicans [8] = assay: Antifungal activity against Candida albicans at 10 mg after 24 to 48 hrs by agar well diffusion method; type: functional; settings: read-out: DIZ; summary of the method: as §3
Saccharomyces cerevisiae [9] = assay: Antifungal activity against Saccharomyces cerevisiae at 10 mg after 24 to 48 hrs by agar well diffusion method; type: functional; settings: read-out: DIZ; summary of the method: as §3
Escherichia coli [10] = assay: Antibacterial activity against Escherichia coli NCIM2065 after 24 to 48 hrs by agar disc diffusion method; type: functional
Summary of the method: (§4)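 Filter-paper discs (5 mm) were impregnated with compound in DMSO at […]. Nutrient agar was seeded with 100 µL inoculum: 5 × 10^5 for bacteria, 4 × 10^4 for yeasts. Controls were ciprofloxacin discs for bacteria, amphotericin B discs for yeasts, and DMSO blanks. Plates were held at 37 °C for 24–48 h; zone diameter (mm) given as triplicate mean ± SD.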

Staphylococcus aureus [11] = assay: Antibacterial activity against Staphylococcus aureus ATCC 25292 after 24 to 48 hrs by agar disc diffusion method; type: functional; summary of the method: as §4
Bacillus subtilis [12] = assay: Antibacterial activity against Bacillus subtilis PC1219 after 24 to 48 hrs by agar disc diffusion method; type: functional; summary of the method: as §4
Candida albicans [13] = assay: Antifungal activity against Candida albicans after 24 to 48 hrs by agar disc diffusion method; type: functional; summary of the method: as §4
Saccharomyces cerevisiae [14] = assay: Antifungal activity against Saccharomyces cerevisiae after 24 to 48 hrs by agar disc diffusion method; type: functional; summary of the method: as §4
HepG2 = assay: Cytotoxicity against human HepG2 cells after 72 hrs by sulforhodamine B assay; type: functional, cell-based; settings: HepG2, 72 h
[15] = as §2; type: organism-based; settings: in vivo, read-out: Activity; summary of the method: as §1

SMILES | IC50 (MCF7) [µg/mL] | LC50 at 72 h [1] [µg/mL] | mortality at 72 h, 1000 ug/mL [2] [%] | Activity (Artemia salina) | Ratio [3] | Ratio [4] | zone of inhibition at 10000 µg/disc (Escherichia coli [5]) [mm] | zone of inhibition at 10000 µg/disc (Staphylococcus aureus [6]) [mm] | zone of inhibition at 10000 µg/disc (Bacillus subtilis [7]) [mm] | zone of inhibition at 10000 µg/disc (Candida albicans [8]) [mm] | zone of inhibition at 10000 µg/disc (Saccharomyces cerevisiae [9]) [mm] | MIC (Escherichia coli [10]) [µg/mL] | MIC (Staphylococcus aureus [11]) [µg/mL] | MIC (Bacillus subtilis [12]) [µg/mL] | MIC (Candida albicans [13]) [µg/mL] | MIC (Saccharomyces cerevisiae [14]) [µg/mL] | IC50 (HepG2) [µg/mL] | mortality at 72 h, 100 ug/mL [15] [%]
CC(Nc1ccccc1)(c1cccnc1)P(=O)(Oc1ccccc1)Oc1ccccc1 (centres undefined) | 18.2 (≈ 42.3 µM) | 915 (≈ 2130 µM) | 60 | Non-toxic | 0.019 | 0.02 | 13 | 12 | 15 | 13 | 14 | 100 (≈ 232 µM) | 10 (≈ 23.2 µM) | 10 (≈ 23.2 µM) | 10 (≈ 23.2 µM) | 10 (≈ 23.2 µM) | 17.3 (≈ 40.2 µM) | –
Cc1ccc(NC(C)(c2cccnc2)P(=O)(Oc2ccccc2)Oc2ccccc2)cc1 (centres undefined) | 20.2 (≈ 45.4 µM) | 83 (≈ 187 µM) | 10 | – | 0.16 | 0.243 | 22 | 19 | 15 | 17 | 16 | 10 (≈ 22.5 µM) | 50 (≈ 112 µM) | 10 (≈ 22.5 µM) | 10 (≈ 22.5 µM) | 10 (≈ 22.5 µM) | 13.3 (≈ 29.9 µM) | –
O=C(O)c1cn(C2CC2)c2cc(N3CCNCC3)c(F)cc2c1=O [CIPROFLOXACIN] | – | – | – | – | – | – | – | – | – | – | – | 5 (≈ 15.1 µM) | 5 (≈ 15.1 µM) | 5 (≈ 15.1 µM) | – | – | – | –
CC(NNc1ccccc1)(c1cccnc1)P(=O)(Oc1ccccc1)Oc1ccccc1 (centres undefined) | 19.4 (≈ 43.6 µM) | 843 (≈ 1890 µM) | 60 | Non-toxic | 0.02 | 0.023 | 32 | 28 | 26 | 26 | 27 | 10 (≈ 22.4 µM) | 10 (≈ 22.4 µM) | 10 (≈ 22.4 µM) | 10 (≈ 22.4 µM) | 10 (≈ 22.4 µM) | 17.6 (≈ 39.5 µM) | –
C[C@@H]1[C@H](O)[C@@H](C)/C=C/C=C/C=C/C=C/C=C/C=C/C=C/[C@H](O[C@@H]2O[C@H](C)[C@@H](O)[C@H](N)[C@@H]2O)C[C@@H]2O[C@](O)(C[C@@H](O)C[C@@H](O)[C@H](O)CC[C@@H](O)C[C@@H](O)CC(=O)O[C@H]1C)C[C@H](O)[C@H]2C(=O)O [AMPHOTERICIN B] | – | – | – | – | – | – | – | – | – | – | – | – | – | – | 15 (≈ 16.2 µM) | 15 (≈ 16.2 µM) | – | –
CC(Nc1ccc(O)cc1)(c1cccnc1)P(=O)(Oc1ccccc1)Oc1ccccc1 (centres undefined) | 19.6 (≈ 43.9 µM) | 1000 (≈ 2240 µM) | 60 | Non-toxic | 0.017 | 0.02 | 20 | 21 | 20 | 15 | 16 | 10 (≈ 22.4 µM) | 10 (≈ 22.4 µM) | 10 (≈ 22.4 µM) | 10 (≈ 22.4 µM) | 10 (≈ 22.4 µM) | 17.1 (≈ 38.3 µM) | –
CC(Nc1ccc(Cl)cc1)(c1cccnc1)P(=O)(Oc1ccccc1)Oc1ccccc1 (centres undefined) | 17.6 (≈ 37.9 µM) | 38 (≈ 81.7 µM) | 100 | – | 0.415 | 0.463 | 20 | 21 | 25 | 23 | 23 | 10 (≈ 21.5 µM) | 10 (≈ 21.5 µM) | 10 (≈ 21.5 µM) | 10 (≈ 21.5 µM) | 10 (≈ 21.5 µM) | 15.8 (≈ 34 µM) | 15
